The source made the active and inactive calls. The calls are words filed in the database; no cut-off is given here.
Experiments:
[1] = Acute toxicity in Swiss albino mouse assessed as relative lung weight at 50 mg/kg, po measured after 7 days (reference value: 0.70 +/- 0.08 %); assay type: organism-based; settings: in vivo, 168 h, time 7 day
[2] = Acute toxicity in Swiss albino mouse assessed as SGOT level at 5 mg/kg, po measured after 7 days (reference value: 31.99 +/- 3.37 U/L); assay type: organism-based; settings: in vivo, 168 h, time 7 day
[3] = Elimination rate constant in Sprague-Dawley rat at 1 mg/kg, po measured upto 24 hrs by LC-MS/MS analysis; assay type: ADME, organism-based; settings: in vivo
Outline: (§1)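 Female Sprague-Dawley rats (n = 4), fasted overnight 12–14 h, dosed orally at 1 mg kg-1 as a 0.25% CMC suspension and fed 3 h post-dose. Retro-orbital blood was taken from 0.25 to 24 h. Plasma was hexane-extracted and assayed by LC-MS/MS. Cmax and Tmax were read from the data; other parameters came from non-compartmental analysis. Mean ± S.D.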

[4] = Acute toxicity in Swiss albino mouse assessed as ALKP level at 1000 mg/kg, po measured after 7 days (reference value: 379.25 +/- 27.08 U/L); assay type: organism-based; settings: in vivo, 168 h, time 7 day
[5] = Acute toxicity in Swiss albino mouse assessed as albumin level at 50 mg/kg, po measured after 7 days (reference value: 3.24 +/- 0.30 g/dL); assay type: organism-based; settings: in vivo, 168 h, time 7 day
[6] = Volume of distribution in Sprague-Dawley rat at 1 mg/kg, iv measured upto 24 hrs by LC-MS/MS analysis; assay type: ADME, organism-based; settings: in vivo
[7] = Acute toxicity in Swiss albino mouse assessed as tissue protein level at 50 mg/kg, po measured after 7 days (reference value: 0.029 +/- 0.004 mg/ml); assay type: organism-based; settings: in vivo, 168 h, time 7 day
[8] = Initial concentration in Sprague-Dawley rat at 1 mg/kg, iv measured upto 24 hrs by LC-MS/MS analysis; assay type: ADME, organism-based; settings: in vivo
[9] = Volume of distribution in Sprague-Dawley rat at 1 mg/kg, po measured upto 24 hrs by LC-MS/MS analysis; assay type: ADME, organism-based; settings: in vivo; outline: as §1
[10] = Acute toxicity in Swiss albino mouse assessed as triglycerides level at 1000 mg/kg, po measured after 7 days (reference value: 58.51 +/- 10.82 mg/dL); assay type: organism-based; settings: in vivo, 168 h, time 7 day
[11] = Acute toxicity in Swiss albino mouse assessed as morbidity at 5 to 1000 mg/kg, po measured after 7 days; assay type: organism-based; settings: in vivo, 168 h, dose 5-1000 mg/kg, time 7 day
Outline: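 Acute oral toxicity per OECD guidelines 420, 423 and 425. Swiss albino mice received a single oral dose at 5, 50, 300 or 1000 mg kg1 body weight, with vehicle controls. Animals were watched for morbidity, mortality and observational changes over 7 days. Tail-vein blood was then taken for hematology and serum biochemistry. Organs were inspected at sacrifice. n = 6 per group.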

Mus musculus = assay: In vivo osteogenic activity in ovariectomized BALB/c mouse assessed as increase in energy required to break bone at 1 to 10 mg/kg, po via gavage administered for 1 month by TKC Muromachi bone strength testing method; assay type: functional, organism-based; settings: dose 1-10 mg/kg, time 1.0 months
Outline: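 Ovariectomized balb/c mice were gavaged with 1 or 10 mg kg-1 daily for one month. Bones were then tested on a bone strength tester for energy, stiffness and force to break. Mean ± SEM compared with the Ovx vehicle group.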

[12] = Acute toxicity in Swiss albino mouse assessed as relative kidney weight at 1000 mg/kg, po measured after 7 days (reference value: 1.25 +/- 0.08 %); assay type: organism-based; settings: in vivo, 168 h, time 7 day
[13] = Acute toxicity in Swiss albino mouse assessed as relative lung weight at 300 mg/kg, po measured after 7 days (reference value: 0.70 +/- 0.08 %); assay type: organism-based; settings: in vivo, 168 h, time 7 day
[14] = Acute toxicity in Swiss albino mouse assessed as albumin level at 5 mg/kg, po measured after 7 days (reference value: 3.24 +/- 0.30 g/dL); assay type: organism-based; settings: in vivo, 168 h, time 7 day
[15] = Elimination rate constant in Sprague-Dawley rat at 1 mg/kg, iv measured upto 24 hrs by LC-MS/MS analysis; assay type: ADME, organism-based; settings: in vivo
[16] = Acute toxicity in Swiss albino mouse assessed as albumin level at 1000 mg/kg, po measured after 7 days (reference value: 3.24 +/- 0.30 g/dL); assay type: organism-based; settings: in vivo, 168 h, time 7 day
[17] = Clearance in Sprague-Dawley rat at 1 mg/kg, po measured upto 24 hrs by LC-MS/MS analysis; assay type: ADME, organism-based; settings: in vivo; outline: as §1
[18] = Acute toxicity in Swiss albino mouse assessed as relative ovary weight at 300 mg/kg, po measured after 7 days (reference value: 0.07 +/- 0.02 %); assay type: organism-based; settings: in vivo, 168 h, time 7 day
Calvarial osteoblast [19] = assay: Induction of osteoblast differentiation in mouse calvarial osteoblast assessed as increase in ERalpha expression at 1 pM incubated for 48 hrs by Western blot analysis; assay type: functional, cell-based
Outline: (§2)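 Calvarial osteoblasts at 60–70% confluence were treated ± compound for 48 h, with 100 pM E2 as positive control. Lysates (30 µg protein) were resolved on 10% SDS-PAGE, transferred to PVDF and probed for ER-α and ER-β with HRP secondaries and ECL detection. Bands were quantified by densitometry normalized to β-actin.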

Calvarial osteoblast [20] = assay: Induction of osteoblast differentiation in mouse calvarial osteoblast assessed as increase in ALP activity using PNPP as substrate at 0.000001 to 1 uM incubated activity for 48 hrs by spectrophotometric analysis relative to control; assay type: functional, cell-based; settings: dose lower 1e-06 µM, dose upper 1.0 µM
[21] = Acute toxicity in Swiss albino mouse assessed as relative kidney weight at 300 mg/kg, po measured after 7 days (reference value: 1.25 +/- 0.08 %); assay type: organism-based; settings: in vivo, 168 h, time 7 day
[22] = Half life in Sprague-Dawley rat at 1 mg/kg, iv measured upto 24 hrs by LC-MS/MS analysis; assay type: ADME, organism-based; settings: in vivo
[23] = Acute toxicity in Swiss albino mouse assessed as absolute kidney weight at 50 mg/kg, po measured after 7 days (reference value: 0.29 +/- 0.02 g); assay type: organism-based; settings: in vivo, 168 h, time 7 day
[24] = Acute toxicity in Swiss albino mouse assessed as tissue protein level at 300 mg/kg, po measured after 7 days (reference value: 0.029 +/- 0.004 mg/ml); assay type: organism-based; settings: in vivo, 168 h, time 7 day
[25] = Acute toxicity in Swiss albino mouse assessed as absolute spleen weight at 5 mg/kg, po measured after 7 days (reference value: 0.17 +/- 0.03 g); assay type: organism-based; settings: in vivo, 168 h, time 7 day
[26] = Acute toxicity in Swiss albino mouse assessed as body weight at 1000 mg/kg, po observed on day 1 (reference value: 20.38 +/- 0.24 g); assay type: organism-based; settings: in vivo, 24 h, time 1 day
Calvarial osteoblast [27] = assay: Induction of osteoblast differentiation in mouse calvarial osteoblast assessed as increase in ERbeta expression at 1 pM incubated for 48 hrs by Western blot analysis; assay type: functional, cell-based; outline: as §2
[28] = Acute toxicity in Swiss albino mouse assessed as monocyte count at 1000 mg/kg, po measured after 7 days (reference value: 12.58 +/- 2.86 %); assay type: organism-based; settings: in vivo, 168 h, time 7 day
[29] = Acute toxicity in Swiss albino mouse assessed as relative uterus weight at 5 mg/kg, po measured after 7 days (reference value: 1.63 +/- 0.71 %); assay type: organism-based; settings: in vivo, 168 h, time 7 day
[30] = Acute toxicity in Swiss albino mouse assessed as relative liver weight at 1000 mg/kg, po measured after 7 days (reference value: 6.81 +/- 2.14 %); assay type: organism-based; settings: in vivo, 168 h, time 7 day
[31] = Acute toxicity in Swiss albino mouse assessed as absolute kidney weight at 5 mg/kg, po measured after 7 days (reference value: 0.29 +/- 0.02 g); assay type: organism-based; settings: in vivo, 168 h, time 7 day

Work on `CCCCN(C)C(=O)CCCCOc1ccc([C@H]2c3ccc(OC)cc3OC(C)(C)[C@@H]2c2ccccc2)cc1` yielded an Activity [1] of 0.84%, an Activity [2] of 33.05 U/L and a k el at 24 h [3] of 5.39e-05 s⁻¹. For the same compound, the Activity [4] was 378.12 U/L, the Activity [5] was 2.77 g/dL and the Vd [6] was 5.61 L/kg. The Activity [7] was 0.036 mg/mL, the C0 at 24 h [8] was 610 ng/mL and the Vd [9] was 5.822 L/kg. For the same compound, the Activity [10] was 92.31 mg/dL, the Activity [11] was “Non-Toxic” and the Activity (Mus musculus) was “Active”. For the same compound, the Activity [12] was 1.44%, the Activity [13] was 0.73% and the Activity [14] was 3.97 g/dL. For the same compound, the k el at 24 h [15] was 5.47e-05 s⁻¹, the Activity [16] was 3.98 g/dL and the CL [17] was 18.3 mL/min/kg. For the same compound, the Activity [18] was 0.29%, the Activity (Calvarial osteoblast [19]) was “inactive” and the Activity (Calvarial osteoblast [20]) was “Active”. It also gave an Activity [21] of 1.14%, a half-life [22] of 3.52 h and an Activity [23] of 0.26 g. The Activity [24] was 0.034 mg/mL, the Activity [25] was 0.11 g and the Activity [26] was 18.42 g. The Activity (Calvarial osteoblast [27]) was “Active”, the Activity [28] was 12.27% and the Activity [29] was 1.77%. It also gave an Activity [30] of 5.28% and an Activity [31] of 0.28 g.
